Test results from publication PMC3866046 (Biochemical pharmacology, 2013).
Read-outs that look alike come from different tables or passages of the source.

Legend:
hENT2 [1] = biological target: T1, hENT2 (Homo sapiens, UniProt Q14542); test: Inhibition of [3H]uridine uptake in PK15/hENT2 cells; format: cell-based
T1 sequence (Q14542 1-456): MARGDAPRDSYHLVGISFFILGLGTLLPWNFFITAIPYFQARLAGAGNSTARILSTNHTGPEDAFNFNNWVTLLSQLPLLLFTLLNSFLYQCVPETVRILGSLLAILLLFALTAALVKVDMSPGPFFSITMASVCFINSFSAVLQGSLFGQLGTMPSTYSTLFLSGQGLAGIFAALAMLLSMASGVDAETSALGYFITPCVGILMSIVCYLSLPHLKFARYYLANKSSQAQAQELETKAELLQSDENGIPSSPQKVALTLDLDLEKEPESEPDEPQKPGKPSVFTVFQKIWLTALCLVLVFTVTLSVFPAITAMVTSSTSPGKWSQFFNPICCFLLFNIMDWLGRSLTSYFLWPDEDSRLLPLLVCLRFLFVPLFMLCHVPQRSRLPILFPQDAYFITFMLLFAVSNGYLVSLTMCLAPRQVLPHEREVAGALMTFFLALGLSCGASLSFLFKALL
Procedure, shortened: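 PK15 cells stably expressing hENT2, in sodium-free choline chloride buffer at pH 7.4. Test compound was added for 15 min, either at graded concentrations or at 10 μM for screening; 0.2 μM [3H]uridine was then taken up for 2 min. Stopped with ice-cold PBS washes, lysed in Triton X-100, scintillation counted. Triplicates; screening uptake given as % of compound-free uptake; IC50 by nonlinear fit.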

hENT4 = biological target: T2, hENT4 (Homo sapiens, UniProt Q7RTT9); test: Inhibition of [3H]adenosine uptake in PK15/hENT4 cells at pH 6.0; format: cell-based
T2 sequence (Q7RTT9 1-530): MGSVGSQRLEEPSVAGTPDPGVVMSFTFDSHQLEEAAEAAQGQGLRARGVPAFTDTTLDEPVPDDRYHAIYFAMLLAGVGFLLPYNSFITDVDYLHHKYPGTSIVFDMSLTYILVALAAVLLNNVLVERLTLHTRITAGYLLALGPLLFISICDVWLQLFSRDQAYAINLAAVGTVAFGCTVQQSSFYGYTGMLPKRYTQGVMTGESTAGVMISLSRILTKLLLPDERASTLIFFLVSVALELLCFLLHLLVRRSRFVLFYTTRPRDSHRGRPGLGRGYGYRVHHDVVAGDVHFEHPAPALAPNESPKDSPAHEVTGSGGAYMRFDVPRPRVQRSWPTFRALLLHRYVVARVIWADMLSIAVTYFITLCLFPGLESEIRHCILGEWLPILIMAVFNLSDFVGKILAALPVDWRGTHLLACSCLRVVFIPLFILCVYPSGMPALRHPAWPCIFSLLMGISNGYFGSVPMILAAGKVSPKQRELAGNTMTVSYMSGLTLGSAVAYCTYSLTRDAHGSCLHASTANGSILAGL
Procedure, shortened: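 PK15NTD porcine kidney cells stably expressing FLAG-tagged hENT4 (cDNA cloned from HUVECs, G418-selected). Cells preincubated 15 min with graded test compound concentrations in transport buffer at pH 6.0, then given 0.2 μM [3H]adenosine for 2 min. Stopped by aspiration and three ice-cold PBS washes, lysed in 5% Triton X-100, scintillation counted. Triplicates; IC50 by nonlinear fitting.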

PK15-hENT4 cells = test: MTT assay for cell viability; format: cell-based, porcine; details: 10 μM, 24 hours, compared with camptothecin
Procedure, shortened: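 PK15NTD (nucleoside-transporter-deficient) cells stably expressing recombinant hENT4 were trypsinised and seeded at 5 × 10^3 cells/well in MEM. […] MTT (5 mg/ml stock in PBS) was added for 4 h at 37 °C. Formazan was dissolved in 0.04 N HCl/isopropanol for 3 h at room temperature, and absorbance was read at 570 nm.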

hENT2 [2] = biological target: T1, hENT2; details: read-out: hENT2 IC50; cited from earlier work
mouse ENT4 = details: read-out: apparent Km of adenosine transport; pH 5.5; cited from earlier work
human ENT4 = details: read-out: apparent Km of adenosine transport; pH 5.5; cited from earlier work

Compound: OCCN(CCO)c1nc(N2CCCCCCC2)c2nc(N(CCO)CCO)nc(N3CCCCCCC3)c2n1 [Compound 13, 2,6-bis(diethanolamino)-4,8-diheptamethyleneimino-pyrimido[5,4d]pyrimidine]
- activity against hENT2 (in words) (hENT2 [1]): active

Compound: CC(C)CN(CC(C)C)c1nc(NCCO)nc2c(N(CC(C)C)CC(C)C)nc(NCCO)nc12 [Compound 30, 2,6-diethanolamino-4,8-di-(diisobutylamino)-pyrimido[5,4-d]pyrimidine]
- selectivity for hENT4 relative to ENT1 (hENT4): about 80 fold
- selectivity for hENT4 relative to ENT2 (hENT4): ~20 fold
- cytotoxicity / cell viability (in words) (PK15-hENT4 cells): no cytotoxicity
- cytotoxicity / cell viability (in words) (PK15-hENT4 cells; listed as compound 30): significantly non-cytotoxic

Compound: O=[N+]([O-])c1ccc(CSc2ncnc3c2ncn3[C@@H]2O[C@H](CO)[C@@H](O)[C@H]2O)cc1 [NBMPR, nitrobenzylmercaptopurine ribonucleoside, reference compound]
- IC50 (hENT2 [2]): 2800 nM
- IC50 (hENT4): 2330 nM
- IC50 (hENT2 [1]): 1350 nM

Compound: Nc1ncnc2c1ncn2[C@@H]1O[C@H](CO)[C@@H](O)[C@H]1O [adenosine]
- Km (mouse ENT4): 130 µM
- Km (human ENT4): 780 µM
